A selection: hits, their analogues and other compounds. The true share with any hit is near 11%.
M1 ag – agonists of M1 muscarinic receptor. CHO-M1 cells, Fluo-4 calcium fluorescence, agonist mode; stronger effect = higher value. B-score at 10 µM. 3% of 64,000 active. AID 626;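 active = fluorescence rise, raw or as B-score row- and column-corrected plate score, outside the 99.7% band of its plate's samples, either direction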
S1P1 ag-PAM – activates or potentiates agonism at human S1P1 receptor; P21453; S1P1 CRE-bla cells, forskolin, beta-lactamase FRET, potentiator mode; S1P1 agonist co-added at EC20, 2 nM; 100% = saturating reference agonist, 0% = basal; activation, % at 9.5 µM; 0.57% of 56,000 active; AID 449;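 active = activation above a cutoff set at the mean activation of all tested compounds plus 3 SD, cut at about 54% in these data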;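 also: forskolin at 4 µM as EC80 and the EC20 agonist is SEW2871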
S1P3 agonist – activates the human S1P3 receptor; Q99500; S1P3 NFAT-BLA reporter cells, agonism, FRET ratio; relative to 1 µM S1P, basal subtracted; activation, % at 4.5 µM; 0.1% of 60,000 active; AID 373;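 active = activation above the screen-wide mean plus 3 SD, cut at about 4.5% in these data, passing the limit was not always enough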
Target sequence (Q99500 whole entry, looked up): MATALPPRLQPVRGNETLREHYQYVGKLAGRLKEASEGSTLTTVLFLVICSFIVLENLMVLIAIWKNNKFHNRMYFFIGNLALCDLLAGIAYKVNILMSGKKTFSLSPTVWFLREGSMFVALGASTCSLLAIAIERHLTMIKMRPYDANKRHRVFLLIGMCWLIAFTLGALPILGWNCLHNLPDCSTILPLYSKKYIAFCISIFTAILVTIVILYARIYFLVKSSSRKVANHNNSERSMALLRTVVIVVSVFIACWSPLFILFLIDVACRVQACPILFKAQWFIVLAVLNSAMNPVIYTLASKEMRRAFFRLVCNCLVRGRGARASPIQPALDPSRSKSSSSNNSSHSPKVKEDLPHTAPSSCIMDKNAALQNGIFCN
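material = human S1P3 NFAT-BLA reporter CHO cells | schedule = 4 h compound at 37 °C, 2 h substrate at RT | measured by = fluorescent BLA substrate, ex 405 nm, em 460/535 nm ratio | controls = 1 µM S1P reference | replication = primary once, confirmation triplicate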
TNAP act DEA – human TNAP activation, intermediate phosphate acceptor; purified TNAP, CDP-star luminescence, 100 mM DEA, 30 min; stronger effect = higher value; scale: 0 levamisole-inhibited, 1 vehicle-only enzyme; activation factor at 20 µM; 64,000 tested, under 10 active; AID 813;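 active = activation factor of at least 2 at 20 µM, relative to controls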
D1 mod – allosterically modulates the human D1 dopamine receptor. P21728. HEK293 D1, CRE-luciferase, dopamine EC30 potentiation; actives deviate in either direction. B-score at 10 µM. 5.9% of 58,000 active;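 active = luminescence count or its row- and column-corrected plate score outside the 99.7% band of the plate's sample wells, on either side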
M1 antagonist – blocks the rat M1 muscarinic receptor response to acetylcholine. B-score at 10 µM. CHO-M1 cells, Fluo-4 calcium, ACh EC80 antagonist mode; stronger effect = lower value. P08482. 3.4% of 64,000 active;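 active = calcium fluorescence response, raw or row-and-column corrected B-score, differing from the plate sample mean either way at a set confidence level, mostly lower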
Of the large screens only hits and unclear results are named; the others gave an inactive call.

O=C(NC(=O)c1cccc(OC(F)(F)C(F)F)c1)OC1CCS(=O)(=O)C1 (stereo not given)	M1 ag 22.1, M1 antagonist -18.9
COc1ccc(-c2cc3nc4c(c(N5CCC6(CC5)OCCO6)n3n2)CCCC4)cc1	D1 mod 3.7
c1ccc2c(c1)[nH]c1c(N3CCN(C4CCCCC4)CC3)ncnc12	none (no result: D1 mod)
c1nc(NCCN2CCOCC2)c2sc3nc(N4CCOCC4)c4c(c3c2n1)CCC4	D1 mod 6.8 (no result: S1P1 ag-PAM, S1P3 agonist)
Cc1nc2scc(-c3ccccc3)c2c(=O)n1N	none (no result: D1 mod)
CCOC(=O)c1c(NC(=O)c2ccco2)sc2c1CCCC2	none (no result: M1 ag, M1 antagonist)
CCCc1cc(=O)n2[nH]c(C)cc2n1	none
O=C(c1ccco1)N1CCN(S(=O)(=O)c2cccc(C(F)(F)F)c2)CC1	none (no result: S1P1 ag-PAM)
O=C(CNC(=O)c1cccs1)NCCN1CCN(c2ccccc2F)CC1	D1 mod -3.61
CCN(CC)c1ccc2cc(C(=O)Nc3ccc(-n4cnnn4)c(OC)c3)c(=O)oc2c1	M1 ag 20
Cc1ccc(C(=O)Nc2ccc(Cl)cn2)cc1	D1 mod -4.13
COc1ccc(CCC(=O)Nc2ccc(-c3noc(-c4ccc(OC)c(OC)c4)n3)cc2)cc1	none
CCOc1ccc(OCC)c(NC(=O)CCn2cccc2)c1	none
CCOC(=O)C1=C(C)NC2=C(C(=O)CC(C)(C)C2)C1c1cccc(C)n1 (stereo not given)	none
COc1cc(/C=N/n2cnnc2)ccc1OC(=O)c1cccnc1	none (no result: S1P1 ag-PAM, S1P3 agonist)
O=C(CC1(C(F)(F)F)OCCO1)Nc1ccc2c(c1)OCO2	none
Clc1ccccc1C1=Nn2c(nnc2-c2ccncc2)SC1	S1P1 ag-PAM 75
Cc1cc(C2C(C#N)=C(N)SC(N)=C2C#N)c(C)s1	M1 ag 3.3 (no result: S1P1 ag-PAM)
Cn1c(-c2ccc(F)cc2)cnc1NCc1ccccc1	D1 mod -3.4
Cc1nc(NC2=NCN(CCc3ccccc3)CN2)nc2ccccc12	M1 antagonist -8.96 (no result: D1 mod)
Cc1ccc(C)c(N2CCN(C(=O)CN(C)S(=O)(=O)c3cnc[nH]3)CC2)c1	none
CCCCn1c2c(c(=O)n(C)c1=O)C(CC(=O)OCC(=O)Nc1cccc(C(F)(F)F)c1)C(=O)N2 (stereo not given)	none (no result: D1 mod)
Cc1nc(NC2=NCN(Cc3cccnc3)CN2)nc2ccccc12	M1 antagonist -11 (no result: D1 mod)
CC(=O)C1=C(C)Nc2ncnn2C1c1ccc(Cl)cc1Cl (stereo not given)	none
O=C(NC1CCCC1)c1ccc2nc(-c3ccco3)c(-c3ccco3)nc2c1	M1 ag 7.07
COc1cccc(NC(=O)NCCCN2CCN(c3ccc(F)cc3)CC2)c1	D1 mod -5.1
CCOC(=O)CSc1nc2cc(OCC)ccc2cc1C#N	none
O=c1c(=O)n(O)c2ccccc2n1O	none
Cn1ccnc1SCc1cn2cc(Br)ccc2n1	D1 mod -4.7 (no result: S1P1 ag-PAM, S1P3 agonist)
Clc1ccc(-c2nc3nc4ccccc4nc3n2Cc2ccco2)cc1	S1P1 ag-PAM 80.3
CCC(=O)N1c2ccc(S(=O)(=O)CCC(=O)NC3CCCC3)cc2CC1C (stereo not given)	none
COC(=O)CSc1nnc(SCc2ccc(OC)cc2)s1	D1 mod -2.3
COc1ccc(-c2nc(-c3ccncc3)no2)cc1OC	S1P1 ag-PAM 106.5 (no result: D1 mod)
COc1ccccc1-c1nc(-c2ccc(Br)cc2)no1	S1P1 ag-PAM 78.4 (no result: D1 mod)
O=C(c1ccco1)N1CCN(Cc2nnnn2CCc2ccccc2)CC1	none
O=C1c2ccccc2C(=O)C1c1ccncc1	D1 mod -3.5
CCc1ccc(NC(=O)c2cc(-c3ccco3)on2)cc1	S1P1 ag-PAM 56
CCOC(=O)C1=C(C)NC(=O)NC1c1cccnc1 (stereo not given)	D1 mod -7.8
C/C(=N\O)c1ccc2c3ccccc3n(C)c2c1	none (no result: M1 ag, M1 antagonist)
COC(=O)c1cc(=O)n2c(-c3ccccc3)csc2n1	none
Cc1cc(NC(=O)NC(=O)c2ccc(F)cc2F)n[nH]1	D1 mod -3.32
Cc1occc1-c1nnc(SCC(=O)N2CCCc3ccccc32)n1Cc1ccco1	D1 mod -2.6
CC(C)(C)n1ncc2c(=O)n(Cc3ccc(Cl)cc3Cl)cnc21	none (no result: TNAP act DEA)
COC(=O)CCn1nnc(-c2cccs2)n1	M1 antagonist 1.67
CCCN1CCN(CCCNC(=O)Cn2nc(-c3ccccc3)ccc2=O)CC1	none
Cc1ccccc1S(=O)(=O)Nc1nc2ccccc2nc1N1CCOCC1	none
COc1cccc(C(=O)Nc2ccc(NC(=O)C(C)(C)C)cn2)c1	D1 mod -6.3 (no result: S1P1 ag-PAM, S1P3 agonist)
CC1(C)Cc2c(oc3ncn4ncnc4c23)CO1	none (no result: D1 mod)
Cc1ccc(C(=O)OCc2nnc(-c3ccccc3)o2)o1	none
CC1CCN(C(=O)C2Cc3ccccc3CN2S(=O)(=O)c2ccc(F)cc2)CC1 (stereo not given)	none
Cc1ccc(-n2cc(C(C)(C)C)[nH]c2=S)cc1	none (no result: D1 mod)
Cc1cccc(NC(=O)C2CC(O)CN2C(=O)OCc2ccccc2)c1 (stereo not given)	D1 mod -3.93
CCC1Oc2ccc(C)cc2N(CC(=O)NCCN2CCCCCC2)C1=O (stereo not given)	none
CCCc1cc(=O)[nH]c(SC(CC)C(=O)Nc2ccccc2C#N)n1 (stereo not given)	none
COc1ccc(C(=O)NCCc2c[nH]c3ccccc23)cc1S(=O)(=O)N1CCOCC1	none
c1ccc(-c2ccc(OCCCn3cncn3)cc2)cc1	none (no result: D1 mod)
Cc1ccc(NC(=O)Nc2ccc(F)cc2)nc1	none (no result: S1P1 ag-PAM)
CCOC(=O)CCC(=O)N1CCNC(=O)C1	M1 antagonist 2.2 (no result: S1P1 ag-PAM, S1P3 agonist, D1 mod)
COc1ccccc1Cn1c(-c2ccco2)nc2nc3ccccc3nc21	D1 mod 11.8
CCOc1ccc(OCc2cccc(C(=O)N3CCOCC3)c2)cc1	D1 mod -6.7
c1ccc(-c2ccc(-c3ccccn3)nn2)nc1	D1 mod -8.69
COc1ccc(-c2nc(-c3ccc(Br)o3)no2)cc1OC	S1P1 ag-PAM 82.4
CCOc1cccc(-c2nnc(SCC(=O)Nc3cc(C)ccc3OC)n2N)c1	none (no result: S1P1 ag-PAM, S1P3 agonist)
O=C(COc1ccccc1)Nc1nn[nH]n1	none
Cc1ccc(C(=O)C2CCN(CC(=O)Nc3ccc(N(C)C)cc3)CC2)cc1	none
CCn1c2ccccc2c2nnc(SCc3cc(=O)n4ccsc4n3)nc21	D1 mod 12.5 (no result: S1P1 ag-PAM, S1P3 agonist)

Screening results (PubChem BioAssay)
